Activity calls are given as the source filed them. The calls are words filed in the database; no cut-off is given here.
Tests used:
[1] = system: GTPase HRas (Homo sapiens), P01112 [G12V]; test: Inhibition of HRAS G12V mutant (unknown origin) expressed in mouse NIH/3T3 cells assessed as reduction in MAPK phosphorylation up to 100 nM measured after 2 hrs by Western blot analysis; assay type: cell-based
[2] = molecular target: Tyrosine-protein kinase Lyn (Homo sapiens) (UniProt P07948); test: Binding affinity to wild-type human partial length LYN (C219 to Q511 residues) expressed in bacterial expression system at 100 nM by Kinomescan method relative to control
[3] = system: BaF3; test: Cytotoxicity against mouse BAF3 cells assessed as reduction in cell proliferation supplemented with fresh medium containing compound for every 2 to 3 days and measured daily; assay type: cell-based
Procedure, shortened: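 Ba/F3 cells (parental with IL-3 10 ng/mL; RET/C634R, RET/M918T, NCOA4-RET stable transfectants, RET-51 isoform) were seeded at 200000/well in 10% FCS. Drug or vehicle was added the day after plating, with medium changed every 2–3 days, and cells were counted daily. […] This was a single experiment in triplicate.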

[4] = molecular target: Macrophage colony-stimulating factor 1 receptor (Homo sapiens, UniProt P07333); test: Inhibition of recombinant human His-tagged CSF1R cytoplasmic domain (538 to 910 residues) expressed in baculovirus expression system using peptide substrate preincubated for 60 mins followed by substrate addition by microfluidic assay
[5] = molecular target: Proto-oncogene tyrosine-protein kinase receptor Ret (Homo sapiens, UniProt P07949); test: Binding affinity to recombinant phosphorylated RET kinase domain (705 to 1013 residues) (unknown origin) expressed in baculovirus infected Sf9 insect cells assessed as change in melting temperature at 40 uM measured over 240 mins by sypro orange dye based thermal shift assay
[6] = system: Mus musculus; test: Antitumor activity against BALB/c nu/nu mouse implanted with mouse NIH/3T3 cells harboring HRAS G12V mutant assessed as reduction in tumor formation at 1 to 10 mg/kg, po administered once daily via gavage for 3 days; assay type: functional, organism-based
Procedure, shortened: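 Nude mice (female BALB/c nu/nu, 6 weeks old) received subcutaneous dorsal inoculation (both sides) of NIH3T3 cells transformed by RET/C634Y (200000) or HRAS/G12V (50000). Four days later, before tumors appeared, mice were randomized to 1.0, 3.0 or 10 mg/kg/day oral gavage (8 mice/group) or vehicle (8 mice). Vehicle was 80% H2O, 19.875% Tween 20, 0.125% xanthan gum. Tumors were measured by caliper every 2–3 days, with volume = A×B²/2.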

[7] = organism: Homo sapiens; test: Inhibition of NCOA4/RET isoform 9 (unknown origin) expressed in mouse NIH/3T3 cells assessed as reduction in RET phosphorylation at Y905 residue at 1 to 100 nM measured after 2 hrs by Western blot analysis; assay type: cell-based
Procedure, shortened: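 Serum-starved RAT1 (RET point mutants) or NIH3T3 (RET rearrangements) cells expressing short RET-9 isoform, treated 2 h; 50 μg total lysate immunoblotted with anti-phospho-Y1062 and anti-phospho-Y905 RET antibodies, normalized to total RET; ECL detection. Compound from 50 mM DMSO stock diluted in growth medium.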

[8] = organism: Homo sapiens; test: Effect on MAPK phosphorylation in RET deficient human Calu1 cells at 1 to 100 nM measured after 2 hrs by western blot analysis
[9] = molecular target: T1, SHC-transforming protein 1 (Homo sapiens) (UniProt P29353); test: Effect on SHC phosphorylation in RET deficient human Nthy-ori 3-1 cells at 1 to 100 nM measured after 2 hrs by western blot analysis
T1 sequence (whole entry): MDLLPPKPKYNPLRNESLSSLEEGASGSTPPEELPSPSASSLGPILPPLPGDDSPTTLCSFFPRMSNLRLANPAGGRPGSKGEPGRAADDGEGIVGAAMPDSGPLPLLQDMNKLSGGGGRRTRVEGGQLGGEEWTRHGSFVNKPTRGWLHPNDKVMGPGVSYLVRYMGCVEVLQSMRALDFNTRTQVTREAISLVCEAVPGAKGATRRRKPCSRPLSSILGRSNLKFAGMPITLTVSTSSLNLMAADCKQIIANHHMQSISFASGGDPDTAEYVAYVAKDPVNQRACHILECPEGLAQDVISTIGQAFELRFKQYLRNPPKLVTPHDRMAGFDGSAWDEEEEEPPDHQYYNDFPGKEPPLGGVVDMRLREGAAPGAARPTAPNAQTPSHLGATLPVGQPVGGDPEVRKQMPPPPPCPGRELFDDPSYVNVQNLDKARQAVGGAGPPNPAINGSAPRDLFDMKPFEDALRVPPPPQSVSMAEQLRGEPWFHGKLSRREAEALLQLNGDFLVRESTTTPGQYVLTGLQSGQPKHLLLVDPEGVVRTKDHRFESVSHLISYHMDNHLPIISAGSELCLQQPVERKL

[10] = system: BCPAP; test: Cytotoxicity against RET deficient human BCPAP cells supplemented with fresh medium containing compound for every 2 to 3 days measured during compound dosing; assay type: functional, cell-based
Procedure, shortened: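 Human RET-negative lines were seeded in six-well plates at 10000 cells/well, in 5% FCS (Nthy-ori-3-1) or 10% FCS (BCPAP, 8505-C, CALU-1, A549, PC-9). Drug or vehicle was added the day after plating, with medium changed every 2–3 days. Cells were counted every 2–3 days. IC50 was fitted from the last day of the growth curves.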

Sequence of Proto-oncogene tyrosine-protein kinase receptor Ret (P07949 whole entry, the tested form may be a part): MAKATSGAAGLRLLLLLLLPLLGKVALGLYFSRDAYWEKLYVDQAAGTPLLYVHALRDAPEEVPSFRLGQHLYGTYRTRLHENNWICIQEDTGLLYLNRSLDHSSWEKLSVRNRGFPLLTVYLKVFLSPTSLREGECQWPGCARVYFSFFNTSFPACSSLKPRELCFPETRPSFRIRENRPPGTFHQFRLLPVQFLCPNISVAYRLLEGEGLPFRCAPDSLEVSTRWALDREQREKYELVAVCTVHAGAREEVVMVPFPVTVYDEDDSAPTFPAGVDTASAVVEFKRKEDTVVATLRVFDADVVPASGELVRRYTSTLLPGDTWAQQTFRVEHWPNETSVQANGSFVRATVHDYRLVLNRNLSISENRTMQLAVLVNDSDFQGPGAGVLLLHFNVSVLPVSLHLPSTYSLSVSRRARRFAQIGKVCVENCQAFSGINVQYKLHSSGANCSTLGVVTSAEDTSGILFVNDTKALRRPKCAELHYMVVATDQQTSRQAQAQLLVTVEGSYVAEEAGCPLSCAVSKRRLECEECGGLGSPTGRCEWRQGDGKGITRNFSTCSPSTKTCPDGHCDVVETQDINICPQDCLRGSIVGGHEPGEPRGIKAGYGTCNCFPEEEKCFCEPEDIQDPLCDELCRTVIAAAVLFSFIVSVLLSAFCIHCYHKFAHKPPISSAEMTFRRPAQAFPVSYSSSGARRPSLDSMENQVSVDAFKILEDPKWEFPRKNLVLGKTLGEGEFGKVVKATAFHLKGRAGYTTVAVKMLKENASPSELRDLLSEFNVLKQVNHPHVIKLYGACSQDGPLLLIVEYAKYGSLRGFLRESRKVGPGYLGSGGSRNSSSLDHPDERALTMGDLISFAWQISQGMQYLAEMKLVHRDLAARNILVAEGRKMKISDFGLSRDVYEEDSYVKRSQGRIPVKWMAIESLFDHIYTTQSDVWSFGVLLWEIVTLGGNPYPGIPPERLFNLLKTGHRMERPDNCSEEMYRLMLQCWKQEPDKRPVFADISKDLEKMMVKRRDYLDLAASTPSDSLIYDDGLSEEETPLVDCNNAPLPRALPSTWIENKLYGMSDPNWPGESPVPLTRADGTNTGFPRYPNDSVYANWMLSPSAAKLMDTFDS
Sequence of GTPase HRas (Homo sapiens), P01112 [G12V] (P01112 whole entry G12V, the tested form may be a part): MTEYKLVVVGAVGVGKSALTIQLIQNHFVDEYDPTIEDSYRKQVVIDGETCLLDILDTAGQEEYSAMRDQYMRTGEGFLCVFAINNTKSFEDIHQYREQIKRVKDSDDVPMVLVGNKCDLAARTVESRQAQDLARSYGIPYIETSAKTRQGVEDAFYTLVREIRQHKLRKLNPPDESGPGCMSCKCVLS
Sequence of Tyrosine-protein kinase Lyn (Homo sapiens) (P07948 2-512 limits assumed): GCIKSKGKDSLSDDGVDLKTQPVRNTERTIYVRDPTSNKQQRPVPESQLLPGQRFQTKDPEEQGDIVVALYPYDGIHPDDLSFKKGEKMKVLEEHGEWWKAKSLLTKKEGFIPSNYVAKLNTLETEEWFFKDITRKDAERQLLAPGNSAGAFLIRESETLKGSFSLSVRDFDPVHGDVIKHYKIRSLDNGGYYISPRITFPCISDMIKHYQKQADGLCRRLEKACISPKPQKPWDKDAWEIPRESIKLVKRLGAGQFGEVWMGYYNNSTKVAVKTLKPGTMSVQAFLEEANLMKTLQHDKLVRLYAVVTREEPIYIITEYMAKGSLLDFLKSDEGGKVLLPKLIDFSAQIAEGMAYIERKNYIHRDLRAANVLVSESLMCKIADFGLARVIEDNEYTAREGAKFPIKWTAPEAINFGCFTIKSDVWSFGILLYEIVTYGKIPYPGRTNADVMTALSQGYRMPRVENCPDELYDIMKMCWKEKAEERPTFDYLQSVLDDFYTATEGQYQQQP
Sequence of Macrophage colony-stimulating factor 1 receptor (P07333 whole entry, the tested form may be a part): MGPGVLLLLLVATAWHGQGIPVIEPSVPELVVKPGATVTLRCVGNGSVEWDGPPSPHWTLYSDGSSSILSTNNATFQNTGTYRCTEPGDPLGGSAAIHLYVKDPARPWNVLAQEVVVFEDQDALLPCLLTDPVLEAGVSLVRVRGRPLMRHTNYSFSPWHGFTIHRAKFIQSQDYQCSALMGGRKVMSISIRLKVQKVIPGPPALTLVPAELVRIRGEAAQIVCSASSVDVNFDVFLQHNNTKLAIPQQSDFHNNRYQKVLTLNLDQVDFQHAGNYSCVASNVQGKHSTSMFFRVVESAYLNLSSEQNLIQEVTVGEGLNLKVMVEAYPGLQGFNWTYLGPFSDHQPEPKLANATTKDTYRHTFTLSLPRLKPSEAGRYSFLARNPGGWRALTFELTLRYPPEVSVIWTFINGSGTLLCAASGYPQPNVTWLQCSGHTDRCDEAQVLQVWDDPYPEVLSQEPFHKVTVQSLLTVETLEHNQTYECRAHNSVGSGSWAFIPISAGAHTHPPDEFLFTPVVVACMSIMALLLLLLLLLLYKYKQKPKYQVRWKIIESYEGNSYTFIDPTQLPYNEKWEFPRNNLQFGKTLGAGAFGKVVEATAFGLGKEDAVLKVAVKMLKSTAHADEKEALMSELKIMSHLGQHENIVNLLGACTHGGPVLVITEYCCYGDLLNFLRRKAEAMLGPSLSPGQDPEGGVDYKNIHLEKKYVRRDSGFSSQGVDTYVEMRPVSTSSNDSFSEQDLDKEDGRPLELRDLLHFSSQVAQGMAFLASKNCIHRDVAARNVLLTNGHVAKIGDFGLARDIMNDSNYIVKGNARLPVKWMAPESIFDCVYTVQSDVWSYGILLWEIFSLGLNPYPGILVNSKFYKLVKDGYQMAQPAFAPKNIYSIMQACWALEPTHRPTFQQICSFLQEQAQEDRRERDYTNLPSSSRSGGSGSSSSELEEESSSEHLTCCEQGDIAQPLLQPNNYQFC

CC(C)(C)c1cc(NC(=O)Cc2ccc(-n3cnc4cc(-c5ccc(S(C)(=O)=O)cc5)ccc43)cc2)no1
inhibition [1]: inactive | Activity [2]: > 90% | IC50 [3]: > 100 nM | IC50 [4]: 46 nM | ΔTm [5]: 16 °C | Activity [6]: inactive | inhibition [7]: Active | Activity [8]: inactive | Activity [9]: inactive | IC50 [10]: > 100 nM
